From ChEMBL document CHEMBL1148839, “Synthesis of new xanthone analogues and their biological activity test--cytotoxicity, topoisomerase II inhibition, and DNA cross-linking study” (Bioorg Med Chem Lett, 2007)

Tests used:
LNCaP = assay: Cytotoxicity against human LnCap cells after 4 days by MTT assay; format: functional, cell-based; conditions: 96 h
Method in brief: (§1)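 Cells from ATCC seeded at 2-4×10^4 per well, attached overnight in medium with 10% FBS, 37 °C, 5% CO2. On day 1 medium replaced with medium containing graded compound concentrations. On day 4 MTT added (final 0.5 mg/mL), 4 h further incubation, DMSO solubilization, absorbance at 570 nm. IC50 from four-parameter logistic fit; each value average of four experiments.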

MCF7 = assay: Cytotoxicity against human MCF7 cells after 4 days by MTT assay; format: functional, cell-based; conditions: MCF7, 96 h; method in brief: as §1
HCT-116 = assay: Cytotoxicity against human HCT116 cells after 4 days by MTT assay; format: functional, cell-based; conditions: HCT-116, 96 h; method in brief: as §1
MDA-MB-231 = assay: Cytotoxicity against human MDA-MB-231 cells after 4 days by MTT assay; format: functional, cell-based; conditions: MDA-MB-231, 96 h; method in brief: as §1
HeLa = assay: Cytotoxicity against human HeLa cells after 4 days by MTT assay; format: functional, cell-based; conditions: 96 h; method in brief: as §1
Homo sapiens = species on record: Homo sapiens; assay: Inhibition of human topoisomerase 2-mediated DNA relaxation at 100 uM relative to etoposide
Method in brief: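 Relaxation assay: supercoiled pBR322 plasmid DNA (0.3 µg) incubated with 0.2 unit human topoisomerase II and compound (20 and 100 µM), 37 °C, 30 min. Etoposide as positive control. Inhibition ratio calculated from gel band densitometry.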

Escherichia coli = assay: Effect on pBR322 DNA cross linking activity after 1 hr
Method in brief: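 Linearized pBR322 DNA (0.5 µg) incubated with compound at 0, 10, 50, 100, 200 µM for 1 h at room temperature in 10 mM Tris-HCl pH 7.5. Run on 1.2% alkaline agarose gel (40 mM NaOH, 1 mM EDTA running buffer), neutralized, ethidium bromide stained, UV visualized.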

| inhibition (Homo sapiens) [%] | Activity (Escherichia coli) | SMILES | IC50 (LNCaP) [µM] | IC50 (MCF7) [µM] | IC50 (HCT-116) [µM] | IC50 (MDA-MB-231) [µM] | IC50 (HeLa) [µM] |
| --- | --- | --- | --- | --- | --- | --- | --- |
|  |  | COc1cccc2c(=O)c3c(O)cc(OCC(O)CBr)cc3oc12 (configuration not stated) | > 100 | 97.8 | > 100 | 99.8 | > 100 |
|  |  | COc1cccc2c(=O)c3c(O)cc(OCC4CO4)cc3oc12 (configuration not stated) | > 100 | > 100 | > 100 | > 100 | > 100 |
| 57 |  | O=c1c2ccccc2oc2cc(OCC(O)CBr)cc(O)c12 (configuration not stated) | 64.4 | 53.5 | 16.9 | 76.3 | 98.1 |
|  |  | O=c1c2ccccc2oc2cc(OCC(O)CCl)cc(O)c12 (configuration not stated) | > 100 | > 100 | > 100 | > 100 | > 100 |
|  |  | COc1cccc2c(=O)c3c(O)cc(OCC(O)CCl)cc3oc12 (configuration not stated) | > 100 | > 100 | 31.4 | 81.4 | 60.3 |
|  |  | O=c1c2ccccc2oc2cc(OCC3CO3)cc(O)c12 (configuration not stated) | 93.1 | 68.4 | 80.8 | > 100 | 68.7 |
| 100 | Dose-dependent effect | O=c1c2ccccc2oc2cc(OCC3CO3)cc(OCC3CO3)c12 (configuration not stated) | 9 | 3.2 | 10.2 | 12.8 | 23.3 |
|  |  | COc1cccc2c1C(=O)c1c(O)c3c(c(O)c1C2=O)C[C@@](O)(C(=O)CO)C[C@@H]3O[C@H]1C[C@H](N)[C@H](O)[C@H](C)O1 [DOXORUBICIN] | 4.6 |  | 7.7 | 17.6 | 3.3 |
